From ChEMBL document CHEMBL5316295, “Systematic Design of Adenosine Analogs as Inhibitors of a Clostridioides difficile-Specific DNA Adenine Methyltransferase Required for Normal Sporulation and Persistence” (J Med Chem, 2023) come the findings set out here.

Experiment [1] is described as follows: Inhibition of Clostridioides difficile-specific DNA adenine methyltransferase mediated methylation using 5'-CGA TTC AAA AAG TCC CAA G-3' and 3'-GCT AAG TTT TTC AGG GTT C-5' as substrate and SAM as cosubstrate preincubated for 5 mins followed by substrate and cosubstrate addition and measured after 3 mins by MTase glo assay.
Experiment [2] can be described thus: Binding affinity to Clostridioides difficile-specific DNA adenine methyltransferase by MicroCal PEAQ-ITC instrument analysis.
The subject of experiment [3] is Clostridioides difficile. Description: Inhibition of Clostridioides difficile-specific DNA adenine methyltransferase mediated methylation using 5'-CGA TTC AAA AAG TCC CAA G-3' and 3'-GCT AAG TTT TTC AGG GTT C-5' as substrate and SAM as cosubstrate at 1 to 10 uM preincubated for 5 mins followed by substrate and cosubstrate addition and measured after 3 mins by MTase glo assay. To be noted: dose 1-10 µM, time 8.0 min.

For experiment [4], the target named is Histone-lysine N-methyltransferase, H3 lysine-79 specific (Homo sapiens) (UniProt Q8TEK3). Description: Inhibition of human DOT1L using oligonucleosome as substrate and 3H-SAM as cosubstrate at 10 uM pretreated with compound for 20 mins in presence of oligonucleosome followed by cosubstrate addition and measured after 1 hr. To be noted: time 80.0 min. The procedure, abridged: (§1)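 Enzymes (DOT1L 1 nM; EZH2, G9a, PRMT1 5 nM) mixed with substrate (0.05 mg/mL oligonucleosomes for DOT1L; 0.05 mg/mL core histone for EZH2; 5 μM H3 1–21 peptide for G9a; 5 μM H4 for PRMT1). Compound (10 μM) added for 20 min at room temperature, then 1 μM ³H-SAM for 1 h at 30 °C; filter-paper read-out. Triplicates, mean ± SD.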

Experiment [5] addresses T1, Histone-lysine N-methyltransferase EHMT2 (Homo sapiens) (UniProt Q96KQ7).
T1 sequence (whole entry): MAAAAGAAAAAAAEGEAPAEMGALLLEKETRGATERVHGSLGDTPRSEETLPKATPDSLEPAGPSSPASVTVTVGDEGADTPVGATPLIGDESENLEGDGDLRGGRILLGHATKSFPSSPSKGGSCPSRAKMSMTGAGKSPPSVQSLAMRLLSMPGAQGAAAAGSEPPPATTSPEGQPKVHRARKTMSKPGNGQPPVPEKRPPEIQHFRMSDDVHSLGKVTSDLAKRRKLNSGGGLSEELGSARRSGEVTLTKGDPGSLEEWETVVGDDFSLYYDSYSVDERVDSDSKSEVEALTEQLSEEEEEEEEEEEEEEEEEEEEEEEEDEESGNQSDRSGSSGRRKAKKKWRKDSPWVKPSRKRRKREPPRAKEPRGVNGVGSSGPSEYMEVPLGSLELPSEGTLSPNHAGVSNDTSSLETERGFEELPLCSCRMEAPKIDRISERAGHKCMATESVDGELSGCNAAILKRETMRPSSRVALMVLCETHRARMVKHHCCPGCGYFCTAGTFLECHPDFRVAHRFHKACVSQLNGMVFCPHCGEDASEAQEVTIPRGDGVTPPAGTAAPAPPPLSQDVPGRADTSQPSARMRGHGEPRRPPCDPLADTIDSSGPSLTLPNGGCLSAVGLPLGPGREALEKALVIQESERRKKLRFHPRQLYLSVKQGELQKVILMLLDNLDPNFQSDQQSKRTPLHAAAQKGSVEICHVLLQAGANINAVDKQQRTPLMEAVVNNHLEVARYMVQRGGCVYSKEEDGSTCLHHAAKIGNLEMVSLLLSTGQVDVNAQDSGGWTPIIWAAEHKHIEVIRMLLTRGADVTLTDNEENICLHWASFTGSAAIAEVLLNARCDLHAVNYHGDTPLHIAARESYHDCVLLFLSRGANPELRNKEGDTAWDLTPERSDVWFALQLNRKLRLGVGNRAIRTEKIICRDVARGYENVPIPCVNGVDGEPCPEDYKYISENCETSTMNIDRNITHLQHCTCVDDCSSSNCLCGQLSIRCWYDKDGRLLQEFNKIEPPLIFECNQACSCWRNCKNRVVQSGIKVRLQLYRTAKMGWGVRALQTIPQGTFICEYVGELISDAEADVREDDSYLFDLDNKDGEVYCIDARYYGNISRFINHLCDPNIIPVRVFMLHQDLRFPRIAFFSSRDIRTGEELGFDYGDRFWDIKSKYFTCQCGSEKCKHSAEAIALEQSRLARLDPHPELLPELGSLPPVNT
Description: Inhibition of human G9a (913 to 1193 residues) expressed in Escherichia coli BL21 (DE3)-gold cells using histone H3 (1 to 21 residues) as substrate and 3H-SAM as cosubstrate at 10 uM pretreated with compound for 20 mins in presence of histone H3 (1 to 21 residues) followed by cosubstrate addition and measured after 1 hr. To be noted: time 80.0 min. In a few lines: as §1

In experiment [6] the target is Protein arginine N-methyltransferase 1 (Homo sapiens) (UniProt Q99873). Description: Inhibition of PRMT1 (unknown origin) using histone H4 as substrate and 3H-SAM as cosubstrate at 10 uM pretreated with compound for 20 mins in presence of histone H4 followed by cosubstrate addition and measured after 1 hr. To be noted: time 80.0 min. The procedure, abridged:
as §1

The subject of experiment [7] is Clostridioides difficile. Briefly: Binding affinity to Clostridioides difficile-specific DNA adenine methyltransferase assessed as change in enthalpy by MicroCal PEAQ-ITC instrument analysis. In a few lines: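 Test compound (200–900 μM) titrated into CamA (20–60 μM) at 25 °C in 325 mM NaCl, 20 mM Tris–HCl pH 7.5, 0.5 mM TCEP, 10% DMSO; 0.2 μL initial plus 18 × 2 μL injections. Reverse titration used for poorly soluble compounds. Data fitted to a one-site model with offset subtracted; K_D, ΔH, −TΔS and ΔG derived from the fit.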

The nature of experiment [8]: Inhibition of Clostridioides difficile-specific DNA adenine methyltransferase PDB 7RFM using 5'-CGA TTC AAA AAG TCC CAA G-3' and 3'-GCT AAG TTT TTC AGG GTT C-5' as substrate and SAM as cosubstrate preincubated for 5 mins followed by substrate and cosubstrate addition and measured after 3 mins by MTase-Glo assay. The procedure, abridged:
(§2)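 Then 2.5 μM 19-bp dsDNA and 40 μM SAM were added, 3 min at ~22 °C, TFA quench (0.1%). Luminescent SAH readout against a serially diluted SAH standard curve; IC50 and Hill slope reported.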

Experiment [9] can be described thus: Binding affinity to Clostridioides difficile-specific DNA adenine methyltransferase PDB 7RFM by MicroCal PEAQ ITC analysis. In a few lines: (§3)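 CamA (pXC2184 construct) in 325 mM NaCl, 20 mM Tris–HCl pH 7.5, 0.5 mM TCEP, 10% DMSO at 25 °C; 200–900 μM compound titrated into 20–60 μM protein (0.2 μL initial injection then 18 × 2 μL; reverse titration for poorly soluble compounds). Data fitted to a one-site model with offset subtracted to obtain K_D.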
On the technique in general: Isothermal titration calorimetry measures the heat released or taken up as one component is titrated into another.

Experiment [10] deals with Clostridioides difficile. Briefly: Inhibition of Clostridioides difficile-specific DNA adenine methyltransferase using 5'-CGA TTC AAA AAG TCC CAA G-3' and 3'-GCT AAG TTT TTC AGG GTT C-5' as substrate and SAM as cosubstrate at 50 uM preincubated for 5 mins followed by substrate and cosubstrate addition and measured after 3 mins by MTase-Glo assay. The conditions noted are these: time 8.0 min.

The nature of experiment [11]: Binding affinity to Clostridioides difficile-specific DNA adenine methyltransferase PDB 7RFL by MicroCal PEAQ ITC analysis. The procedure, abridged:
as §3

Experiment [12] can be described thus: Inhibition of Clostridioides difficile-specific DNA adenine methyltransferase PDB 7RFL using 5'-CGA TTC AAA AAG TCC CAA G-3' and 3'-GCT AAG TTT TTC AGG GTT C-5' as substrate and SAM as cosubstrate preincubated for 5 mins followed by substrate and cosubstrate addition and measured after 3 mins by MTase-Glo assay. In a few lines: as §2

A word on the IC50: it is the concentration needed to halve the response being measured. Low values mean greater potency in that assay, high ones weaker potency in that assay. Usually Kd stands for the constant that tells how readily two partners part at equilibrium. The low end stands for a tighter complex, the high end for a looser complex.

Active and inactive are the calls of the source. The rule behind the calls is not given here.

Chain of Histone-lysine N-methyltransferase, H3 lysine-79 specific (Homo sapiens) (Q8TEK3 whole entry, looked up): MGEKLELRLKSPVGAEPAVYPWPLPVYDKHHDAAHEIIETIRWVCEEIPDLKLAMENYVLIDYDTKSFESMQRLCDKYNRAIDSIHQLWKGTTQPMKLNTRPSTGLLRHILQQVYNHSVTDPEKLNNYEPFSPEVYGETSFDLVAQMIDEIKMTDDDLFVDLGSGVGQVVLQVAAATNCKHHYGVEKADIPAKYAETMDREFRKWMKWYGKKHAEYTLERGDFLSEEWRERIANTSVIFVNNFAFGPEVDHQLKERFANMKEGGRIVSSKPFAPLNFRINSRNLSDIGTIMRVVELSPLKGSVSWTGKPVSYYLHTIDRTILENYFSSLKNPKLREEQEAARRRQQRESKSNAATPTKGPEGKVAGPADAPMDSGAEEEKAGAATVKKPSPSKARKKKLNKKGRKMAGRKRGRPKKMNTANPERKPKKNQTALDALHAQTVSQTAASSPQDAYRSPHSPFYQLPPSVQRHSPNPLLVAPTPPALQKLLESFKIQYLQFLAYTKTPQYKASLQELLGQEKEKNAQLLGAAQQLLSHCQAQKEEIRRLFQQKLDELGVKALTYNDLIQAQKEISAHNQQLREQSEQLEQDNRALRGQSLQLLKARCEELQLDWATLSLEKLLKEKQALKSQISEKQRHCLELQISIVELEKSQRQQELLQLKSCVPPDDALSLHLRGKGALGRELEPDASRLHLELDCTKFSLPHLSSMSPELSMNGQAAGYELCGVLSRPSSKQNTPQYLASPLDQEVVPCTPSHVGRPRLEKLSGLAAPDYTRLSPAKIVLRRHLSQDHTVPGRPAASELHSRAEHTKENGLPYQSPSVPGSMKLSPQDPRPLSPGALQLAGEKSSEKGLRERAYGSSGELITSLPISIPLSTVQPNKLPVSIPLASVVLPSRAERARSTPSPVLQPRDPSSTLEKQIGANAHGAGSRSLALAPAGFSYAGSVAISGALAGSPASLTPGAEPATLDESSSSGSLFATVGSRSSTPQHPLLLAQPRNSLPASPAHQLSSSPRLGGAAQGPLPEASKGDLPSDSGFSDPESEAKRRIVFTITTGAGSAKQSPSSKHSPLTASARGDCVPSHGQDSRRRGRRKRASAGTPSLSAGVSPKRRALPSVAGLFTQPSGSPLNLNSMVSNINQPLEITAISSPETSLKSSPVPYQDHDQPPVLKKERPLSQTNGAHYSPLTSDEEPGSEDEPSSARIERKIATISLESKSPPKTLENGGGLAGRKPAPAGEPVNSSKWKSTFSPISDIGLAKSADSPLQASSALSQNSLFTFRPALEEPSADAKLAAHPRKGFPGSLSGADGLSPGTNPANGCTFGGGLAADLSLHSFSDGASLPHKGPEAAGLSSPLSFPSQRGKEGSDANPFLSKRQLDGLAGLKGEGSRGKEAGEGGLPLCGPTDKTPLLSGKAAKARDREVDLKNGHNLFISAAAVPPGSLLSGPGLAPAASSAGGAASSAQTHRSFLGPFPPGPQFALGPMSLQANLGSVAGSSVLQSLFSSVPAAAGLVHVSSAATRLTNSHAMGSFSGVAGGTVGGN
Chain of Protein arginine N-methyltransferase 1 (Homo sapiens) (Q99873 whole entry, looked up): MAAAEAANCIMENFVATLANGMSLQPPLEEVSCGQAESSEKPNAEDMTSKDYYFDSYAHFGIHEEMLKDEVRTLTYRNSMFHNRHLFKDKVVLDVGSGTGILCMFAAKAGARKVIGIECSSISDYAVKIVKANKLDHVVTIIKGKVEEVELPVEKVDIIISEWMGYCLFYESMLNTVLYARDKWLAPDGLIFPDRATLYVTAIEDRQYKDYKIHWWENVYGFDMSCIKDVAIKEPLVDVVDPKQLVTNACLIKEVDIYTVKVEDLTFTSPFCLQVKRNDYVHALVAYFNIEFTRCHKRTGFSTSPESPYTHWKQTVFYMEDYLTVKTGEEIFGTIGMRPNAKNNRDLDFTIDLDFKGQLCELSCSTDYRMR

Compound `OC[C@H]1O[C@@H](n2cnc3c(N[C@H]4CCc5ccccc54)ncnc32)[C@H](O)[C@@H]1O` came in with an IC50 in experiment [1] of 43 µM. In [2], this compound yielded a Kd of 49 µM.
Turning to `CC(C)(C)OC(=O)NCCC1CCN(c2ncnc3c2ncn3[C@@H]2O[C@H](CO)[C@@H](O)[C@H]2O)CC1`, the inhibition entry with Clostridioides difficile [3] was “inactive”.
Turning to `OC[C@H]1O[C@@H](n2cnc3c(NCc4ccc(O)cc4)ncnc32)[C@H](O)[C@@H]1O`, the IC50 in experiment [1] worked out at 4.8 µM. The compound further came in with a Kd in [2] of 5.3 µM.
Take `Nc1ncnc2c1ncn2[C@@H]1O[C@H](CSCC[C@H](N)C(=O)O)[C@@H](O)[C@H]1O`: the inhibition entry in [4], in experiment [5] and in [6] was “Active” in each case.
Consider `Nc1ccc(CNc2ncnc3c2ncn3[C@@H]2O[C@H](CO)[C@@H](O)[C@H]2O)cc1`, for which the IC50 in [1] stood at 10 µM. The compound also registered a Kd in experiment [2] of 14 µM. Further, in the experiment on Clostridioides difficile [7], the deltaH was -51 kJ/mol.
Turning to `CC(C)N(CCCNC(=O)Nc1ccc(C(C)(C)C)cc1)C[C@H]1O[C@@H](n2ccc3c(N)ncnc32)[C@H](O)[C@@H]1O`, in experiment [8], the IC50 came out at 43 µM. In addition, the Kd in [9] stood at 18 µM.
In [1], `Nc1ccc(CCCNc2ncnc3c2ncn3[C@@H]2O[C@H](CO)[C@@H](O)[C@H]2O)cc1` had an IC50 of 1.4 µM. In [2], this compound had a dissociation constant Kd of 1.5 µM.
Consider `OC[C@H]1O[C@@H](n2cnc3c(NCCCC4CCNCC4)ncnc32)[C@H](O)[C@@H]1O`, for which the IC50 in experiment [1] was 3.8 µM.
For `OC[C@H]1O[C@@H](n2cnc3c(NCCCCCc4ccccc4)ncnc32)[C@H](O)[C@@H]1O`, inhibition in [1] was half-maximal at 1.3 µM (IC50). In experiment [2], this compound gave a Kd of 1.3 µM.
With `CC(C)(C)OC(=O)N1CCC2(CCN(c3ncnc4c3ncn4[C@@H]3O[C@H](CO)[C@@H](O)[C@H]3O)CC2)C1`, the inhibition result in the experiment on Clostridioides difficile [3] was “inactive”.
For the compound `CC(C)N(CCCNC(=O)Nc1ccc(C(C)(C)C)cc1)C[C@H]1O[C@@H](n2cc(Br)c3c(N)ncnc32)[C@H](O)[C@@H]1O`, the inhibition entry with Clostridioides difficile [10] is “Active”. In addition, the affinity in [11], expressed as Kd, was 6.3 µM. In addition, the IC50 in [12] was determined as 4.7 µM.
Consider `OC[C@H]1O[C@@H](n2cnc3c(NCc4ccccc4)ncnc32)[C@H](O)[C@@H]1O` [N6-BENZYLADENOSINE], for which the IC50 in [1] is 15 µM. The same compound gave a Kd in experiment [2] of 13 µM.
For `OC[C@H]1O[C@@H](n2cnc3c(NCCc4ccccc4)ncnc32)[C@H](O)[C@@H]1O`, in experiment [1], the IC50 was 2.5 µM. The compound also returned a Kd in [2] of 2.9 µM.
Turning to `Nc1ccc(CCNc2ncnc3c2ncn3[C@@H]2O[C@H](CO)[C@@H](O)[C@H]2O)cc1`, the Kd in [2] was found to be 18 µM.
`CC(C)(C)OC(=O)N1CCC(CNc2ncnc3c2ncn3[C@@H]2O[C@H](CO)[C@@H](O)[C@H]2O)CC1` had an IC50 in [1] of 2 µM. Moreover, in [2], binding was put at a Kd of 1.1 µM.
The corresponding values for `OC[C@H]1O[C@@H](n2cnc3c(NCCCc4ccccc4)ncnc32)[C@H](O)[C@@H]1O` are 0.7 µM and 0.5 µM.
As to `OC[C@H]1O[C@@H](n2cnc3c(NCCCCc4ccccc4)ncnc32)[C@H](O)[C@@H]1O`, the IC50 in experiment [1] worked out at 1.6 µM. For the same compound, the Kd in experiment [2] stood at 1.6 µM.
